Active and inactive are the calls of the source. The calls are words filed in the database; no cut-off is given here.
Legend:
[1] = target: Potassium voltage-gated channel subfamily A member 5 (Homo sapiens, UniProt P22460); assay: Antagonist activity at human Kv1.5 channel expressed in CHO cell membrane by HT clamp assay; assay type: functional, cell-based
How it was run: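 IC50 from 10-point concentration-response curves by HT-clamp voltage clamp, 3-4 cells per point. A reference Kv1.5 antagonist was run as positive control.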

[2] = Clearance in rat; assay type: ADME, organism-based; conditions: in vivo
[3] = Bioavailability in rat; assay type: ADME, organism-based; conditions: in vivo
[4] = Volume of distribution in rat; assay type: ADME, organism-based; conditions: in vivo, read-out: Vdss
[5] = target: Voltage-gated inwardly rectifying potassium channel KCNH2 (Homo sapiens, UniProt Q12809); assay: Binding affinity to hERG potassium channel
Chain of Voltage-gated inwardly rectifying potassium channel KCNH2 (Q12809 whole entry): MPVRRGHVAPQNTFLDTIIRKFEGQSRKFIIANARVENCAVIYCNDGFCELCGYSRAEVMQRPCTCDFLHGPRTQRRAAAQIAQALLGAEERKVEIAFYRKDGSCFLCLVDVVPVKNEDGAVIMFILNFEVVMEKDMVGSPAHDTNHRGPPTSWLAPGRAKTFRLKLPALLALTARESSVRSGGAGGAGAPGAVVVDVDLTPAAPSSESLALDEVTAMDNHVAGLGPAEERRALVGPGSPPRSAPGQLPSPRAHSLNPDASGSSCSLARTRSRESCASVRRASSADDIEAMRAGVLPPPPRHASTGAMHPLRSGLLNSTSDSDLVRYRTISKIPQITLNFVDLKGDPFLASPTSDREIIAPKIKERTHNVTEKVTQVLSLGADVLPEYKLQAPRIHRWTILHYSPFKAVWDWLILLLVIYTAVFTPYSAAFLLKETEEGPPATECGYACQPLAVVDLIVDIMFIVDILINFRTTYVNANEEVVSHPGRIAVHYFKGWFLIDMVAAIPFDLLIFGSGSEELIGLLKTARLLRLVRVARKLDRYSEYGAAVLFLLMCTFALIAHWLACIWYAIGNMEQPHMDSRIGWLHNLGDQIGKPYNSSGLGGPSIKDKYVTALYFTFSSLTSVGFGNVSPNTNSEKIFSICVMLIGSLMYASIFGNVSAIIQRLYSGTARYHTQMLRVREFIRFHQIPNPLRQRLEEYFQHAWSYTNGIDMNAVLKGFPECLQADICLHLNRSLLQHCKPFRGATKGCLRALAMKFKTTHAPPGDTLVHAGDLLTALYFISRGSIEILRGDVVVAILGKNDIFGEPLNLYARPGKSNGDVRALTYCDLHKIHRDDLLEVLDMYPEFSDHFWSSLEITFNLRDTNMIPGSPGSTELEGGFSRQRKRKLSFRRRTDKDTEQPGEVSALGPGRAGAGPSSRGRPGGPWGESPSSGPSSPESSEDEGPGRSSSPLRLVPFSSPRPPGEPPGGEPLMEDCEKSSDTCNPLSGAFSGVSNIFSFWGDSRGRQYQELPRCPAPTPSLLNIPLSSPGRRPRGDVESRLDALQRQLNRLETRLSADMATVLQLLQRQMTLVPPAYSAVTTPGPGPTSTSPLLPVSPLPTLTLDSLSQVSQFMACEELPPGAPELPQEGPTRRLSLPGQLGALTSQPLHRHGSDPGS

Rattus norvegicus [6] = organism: Rattus norvegicus; assay: Increase in atrial refractory period in surgically instrumented rat electrophysiology model; conditions: Cardiac atrium
Canis familiaris [7] = organism: Canis familiaris; assay: Increase in atrial refractory period in dog electrophysiology model; assay type: functional, organism-based; conditions: Canis lupus familiaris; Cardiac atrium
Rattus norvegicus [8] = organism: Rattus norvegicus; assay: Increase in atrial refractory period in surgically instrumented rat electrophysiology model; assay type: functional, organism-based; conditions: Cardiac atrium
Canis familiaris [9] = organism: Canis familiaris; assay: Effect on ventricular refractory period in dog electrophysiology model; assay type: functional, organism-based; conditions: Canis lupus familiaris; Cardiac ventricle
Rattus norvegicus [10] = organism: Rattus norvegicus; assay: Increase in ventricular refractory period in surgically instrumented rat electrophysiology model; assay type: functional, organism-based; conditions: Cardiac ventricle
Rattus norvegicus [11] = organism: Rattus norvegicus; assay: Effect on AV node refractory period in surgically instrumented rat electrophysiology model at 35 uM; assay type: functional, organism-based
Rattus norvegicus [12] = organism: Rattus norvegicus; assay: Increase in AV node refractory period in surgically instrumented rat electrophysiology model; assay type: functional, organism-based

Chain of Potassium voltage-gated channel subfamily A member 5 (P22460 whole entry): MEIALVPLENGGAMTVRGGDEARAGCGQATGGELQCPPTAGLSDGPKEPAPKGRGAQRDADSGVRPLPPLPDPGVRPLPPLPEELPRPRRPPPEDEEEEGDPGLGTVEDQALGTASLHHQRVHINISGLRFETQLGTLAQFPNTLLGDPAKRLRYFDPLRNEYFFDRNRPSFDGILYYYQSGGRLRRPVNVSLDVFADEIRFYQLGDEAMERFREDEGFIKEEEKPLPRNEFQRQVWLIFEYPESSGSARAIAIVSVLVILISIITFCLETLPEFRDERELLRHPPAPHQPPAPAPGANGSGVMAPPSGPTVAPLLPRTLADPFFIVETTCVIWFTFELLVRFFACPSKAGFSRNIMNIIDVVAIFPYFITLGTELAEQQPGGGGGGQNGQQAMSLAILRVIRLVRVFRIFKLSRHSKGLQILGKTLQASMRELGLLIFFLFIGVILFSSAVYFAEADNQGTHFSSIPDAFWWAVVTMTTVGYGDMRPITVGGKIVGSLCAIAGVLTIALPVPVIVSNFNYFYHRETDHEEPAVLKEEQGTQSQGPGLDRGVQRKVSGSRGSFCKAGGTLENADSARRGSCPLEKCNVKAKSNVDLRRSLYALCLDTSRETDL

Which results are given for COc1ccc2c(OC[C@H](O)CO)nc(C#N)c(-c3ccccc3)c2c1?
IC50 [1]: 0.16 µM; clearance [2]: 0.78 L/h/kg; bioavailability [3]: 67%; Vd [4]: 1.7 L/kg; IC50 [5]: 20.5 µM; Activity (Rattus norvegicus [6]): Active

For COc1ccc2c(C(=O)NCCO)nc(C#N)c(-c3ccccc3)c2c1, which Activity (Canis familiaris [7]) is on record?
The Activity was “Active”.

And the Activity (Rattus norvegicus [8])?
Its Activity is “Active”.

And the IC50 [5]?
Its IC50 is > 30 µM.

And the Activity (Canis familiaris [9])?
The Activity was “inactive”.

Which Activity (Rattus norvegicus [8]) does the source give for COc1ccc2c(=O)n(C[C@H](O)CO)c(C#N)c(-c3ccccc3)c2c1 here?
The Activity was “Active”.

What about the Activity (Rattus norvegicus [10]) of the same compound?
The Activity was “Active”.

What about the Activity (Rattus norvegicus [11]) of the same compound?
Its Activity is “inactive”.

What does the source list for COc1ccc2c(=O)n(CC(O)CO)c(C#N)c(-c3cccc(F)c3)c2c1 (centres undefined)?
IC50 [1]: 0.87 µM; IC50 [5]: 33.5 µM

For COCCN(C)CCn1c(C#N)c(-c2cccc(F)c2)c2cc(OC)ccc2c1=O, which IC50 [1] is on record?
The IC50 was 0.79 µM.

With COc1ccc2c(NC[C@H](O)CO)nc(C#N)c(-c3ccccc3)c2c1 as the compound, how does the Activity (Rattus norvegicus [12]) read?
Its Activity is “Active”.

What about the IC50 [5] of the same compound?
Its IC50 is 15 µM.

What about the Activity (Rattus norvegicus [6]) of the same compound?
Its Activity is “Active”.

What does the source list for COc1ccc2c(-n3cnc(C)c3)nc(C#N)c(-c3cccc(F)c3)c2c1?
IC50 [1]: 0.26 µM; Activity (Rattus norvegicus [8]): Active

For COc1ccc2c(=O)n(CC(O)CO)c(C#N)c(-c3cccc(C(F)(F)F)c3)c2c1 (centres undefined), which IC50 [1] is on record?
The IC50 was 0.25 µM.

Which results are given for COc1ccc2c(=O)n(CC(CO)NCc3cccnc3)c(C#N)c(-c3ccccc3)c2c1 (centres undefined)?
IC50 [1]: 0.12 µM; IC50 [5]: 10 µM

Which IC50 [1] does the source give for COc1ccc2c(=O)n(C)c(CN(C)C)c(-c3ccccc3)c2c1 here?
Its IC50 is 0.19 µM.

What about the clearance [2] of the same compound?
The clearance was 1.56 L/h/kg.

And the bioavailability [3]?
Its bioavailability is 11%.

What about the IC50 [5] of the same compound?
Its IC50 is 5.3 µM.

With COc1ccc2c(=O)n(CCO)c(C#N)c(-c3cccc(F)c3)c2c1 as the compound, how does the IC50 [1] read?
The IC50 was 0.69 µM.
